Measurements from the EternaBench riboswitch data.

System: MS2 coat protein
Experiment: apparent Kd, MS2 coat protein; higher = weaker binding; RNA-MaP array; FMN 200 µM where present
Summary of the method: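 Green signal was scaled to red-channel RNA signal and control-cluster median Fmax, and the apparent Kd was taken as the median of filtered per-cluster binding-curve fits. The binding series used SNAP-549-labelled MS2 coat protein from 0.7 or 1.5 nM, doubling to 3 µM, on designs transcribed by stalled E. coli RNA polymerase on Illumina sequencing-chip clusters. Each series ran without and then with constant ligand in 100 mM Tris-HCl pH 7.5, 80 mM KCl, 4 mM MgCl2, BSA, DTT, yeast tRNA and Tween-20.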

[1] = designed as: OFF switch for flavin mononucleotide, no ligand
[2] = ligand present: flavin mononucleotide, designed as: OFF switch for flavin mononucleotide
[3] = designed as: ON switch for flavin mononucleotide, no ligand
[4] = ligand present: flavin mononucleotide, designed as: ON switch for flavin mononucleotide

Row | Sequence | apparent Kd [1] [nM] | apparent Kd [2] [nM] | apparent Kd [3] [nM] | apparent Kd [4] [nM]
1 | UUUUUAUAUGAAGGAUAUACUUAACAUGAGGAUCACCCAUGUGGUGUUGUGAGUGAGUGAGUUUAGUAGAAGGUCAAUUCUUUU | 236 | 205 |  | 
2 | GGGUACAUCGGAGGAUAUCAUGUAAAUACAUGAGGAUCACCCAUGUAGAUGGAGACAUCGGAGAUUGAGAAGGCCGAUGUACCG |  |  | 7.69 | 5.84
3 | AUGUACCGGUGAGGAUAUUUUUAAUAGAGCUUUAUGAUAUACAUGAGGAUCACCCAUGUUACGUUAAAGAAGGCAUCGGAUUAA | 21 | 15.9 |  | 
4 | CGUUAAUAUCGAGGAUAUGUCUAGACACAUGAGGAUCACCCAUGUAUGUGUAUAGAAGGCGAUAUUAACAGCAUGUUACAUCCC |  |  | 46.6 | 18.8
5 | GCUUUAGCACAUGAGGAUCACCCAUGUAGCGUGGGCUUACACAGAAGGGCAAACCGUUACGGGAUGUAGGAUAUGUGCAAAAUG |  |  | 196 | 68.6
6 | UGCUGGUGACAGCAUCCAUCAAAACAUGAGGAUCACCCAUGUAGAAGGCUGUACGGUUACCGUACAGAGGAUAUACAAUGAUGA | 13.9 | 22.2 |  | 
7 | GUCAUCUCGUGAGGAUAUACAACACUGCUUCGGCAGUGUAUUAAGAUCACAUGAGGAUCACCCAUGUAGAAGGCACGAGCUGAU | 15 | 214 |  | 
8 | AAGGAUAGAGGAUAUACAUAGAUACAGAUUCAUGUGGAACUACAUGAGGAUCACCCAUGUAGAAGGCUAUCCUA | 40.1 | 262 |  | 
9 | GUCCGUAGACAGAAGGUGACAUGAGGAUCACCCAUGUUAGUUGAGGUAUCAGCGAUCUGCGUGAUUGAGGAUAUGUCUACGGGC | 7.9 | 8.22 |  | 
10 | CGAUUUGUAGGAUAUGUAUGAGUAAUCCCUUUUUAUGAAGAACAUGAGGAUCACCCAUGUAGAAGGGCAUUGUA | 19.6 | 17.6 |  | 
11 | AAAGAGGCGGAUCGCAACUACCAGCAGGAUAUGGGUGUUUUUACAUGAGGAUCACCCAUGUACAUCUAGAAGGGUUGGGUGUCC |  |  | 576 | 76.6
12 | AUCAGCUCGUCAGGAUAUACUUCACUGCGUCAGCAGUGUGGUAAGAUCACAUGAGGAUCACCCAUGUAGAAGGGACGAGCUGAU | 6 | 8.71 |  | 
13 | GCACUGGAUGUAGGAUAUCAGGACGAUAAGUCCUGAGAAGGACAUGAGGAUCACCCAUGUCUCAAAUACCAGUGCAAUAAUAUA | 12.3 | 14.8 |  | 
14 | AGUGUCAUCGAGAAGGCCUUAACAUGAGGAUCACCCAUGUUGUAACAUGGGAGGAUAUCGAUGAUACAGCUACGUUUCGUAGCA |  |  | 412 | 25.5
15 | GAAUGGGAGUAGAAGGUACGUUAUUAGUUAAGGUAAGGAUAUACUAUAAUACAGACGACAUAUAAACAUGAGGAUCACCCAUGU |  |  | 10.3 | 6.55
16 | GAUUGACGACAAUUACAUGAGGAUCACCCAUGUUGUAGUAUGCAGGAUAUGUGGUAUAUUAUUUAACAGAAGGGCAAUAAUUUU |  |  | 81 | 42.4
17 | GGCCCGCGCGUGAGGAUAUGCUGAUACUAGGAUCAGCAGAAGGCACAUGAGGAUCACCCAUGUCCAACUUGUCU | 28.9 | 36.4 |  | 
18 | GCCAUCGCAUGAGGAUAUGCUCCGGUUUCCGGAGCAGAAGGCGUGUCAUAAGACAUGAGGAUCACCCAUGUAGCUAAGAUGGCA |  |  | 249 | 10.8
19 | ACGGACCUAGGAUAUACAUGAGGAUCACCCAUGUGCCCGCAUGGUCCGGGUCCUGAGAGUAGAAGGAGGAGCGA | 50.9 | 43.2 |  | 
20 | ACCUAGUCAGGAUAUGUACGGACCGGAAGCGGAUCGGAGGAGCAGAAGGGACAUGAGGAUCACCCAUGUUUGUU | 25.3 | 28 |  | 
21 | GCCAGCGCAUGAGGAUAUGCUCCCGUUUCGGGAGCAGAAGGCAUGUCAUAAGACAUGAGGAUCACCCAUGUAGUUAACAUGGCA |  |  | 311 | 23
22 | CCCUCAACAUGAGGAUCACCCAUGUAGGAUAUCGCUAUUGUAAUCAUGAAACAUGAUUACAAUAGCGAGAAGGACAUAUGCAAA | 25.2 | 126 |  | 
23 | UCGCCACAUGAGGAUCACCCAUGUCAGGAUAUCUAGAUGCGUCUUGAGCUCAAGCGCUGGAGAAGGGAUUGGGU | 235 | 67.5 |  | 
24 | AAAAGGUCAGGAUAUGCGAGCGGCAGGGAGGCAGGUCGGUGGCAGAAGGGACAUGAGGAUCACCCAUGUUAAAA | 35 | 34.1 |  | 
25 | UUGAGGUAGGAGAAGGACAGAGGCGGAAACACAAACAUGAGGAUCACCCAUGUAGGAUAUCCUAACUAACGAGGAUACCUCAAG | 6.49 | 7.53 |  | 
26 | CAGCGACAUGGAGGAUAUAGGGCCCAAGGGCACCUAGAAGGCCAAAAGCAGACAGGUCACAUGAGGAUCACCCAUGUACGCCAG |  |  | 241 | 16.3
27 | CGGUCGAUAUCAGGAUAUCGAUUAAUUACAUGAGGAUCACCCAUGUUGACAUGGAAUAUAACAUGCGAGAAGGGAUUACGAUCG |  |  | 27.6 | 10.7
28 | UGGUACUAGGGAGGAUAUGGUAAGAUACAUGAGGAUCACCCAUGUUUAAGAAUGCCGAGAGGCAACUAGAAGGCCCUAGUACCU |  |  | 6.47 | 5.04

Row | Sequence | apparent Kd [1] [nM] | apparent Kd [2] [nM] | apparent Kd [3] [nM] | apparent Kd [4] [nM]
29 | AUCAGCUUGACAGGAUAUGCAUGUCAGCGAAAGCUGACAAUCUUAAUAACAUGAGGAUCACCCAUGUAGAAGGGUCGAGCUGAU | 17.1 | 20.3 |  | 
30 | CACUCGUGUCUAGGAUAUGAGUGACAAGCGCGAGAUUUUCUCGCUGCUAGCUCAGAAGGAGACAUGAGGAUCACCCAUGUAAGG | 144 | 25.4 |  | 
31 | AGCAUGGUAGGAUAUACGGAGCAUUAGGGUUUGUUGUGUGGACAUGAGGAUCACCCAUGUAGAAGGGCCGUGCA | 47 | 64.2 |  | 
32 | AAUAGGCUCGCGCAGGAUAUGGAUCAUUCCACAUGAGGAUCACCCAUGUUAAGGAGCCUUUGCAUCCAGAAGGGUGUUGGUCUUU |  |  | 97.2 | 17.9
33 | GUGUACAGAGGAUAUAUAUGGGCAUGGAAACAUGCAUCUUCACAUGAGGAUCACCCAUGUAGAAGGCUGUACAC | 143 | 84.6 |  | 
34 | AUUUAAUUUAAUAAGAUCACAUGAGGAUCACCCAUGUAUAUAUAGGAUAUCAGCUCGUGUAGAGCUGAGAAGGAUAUAUACUAU | 316 | 204 |  | 
35 | CGCGCGCGUGUUAGGAUAUAUGUGUGUGGUUAUUUAUAGAAGGGACAUGAGGAUCACCCAUGUGUGUGGGCGCG | 520 | 489 |  | 
36 | GACACUAUGUUUGUCAGAUAGAGAGAGGAUAUGGGUCAUGAGACAUGAGGAUCACCCAUGUUUAAUCAGAAGGCUCGAGUACGA |  |  | 30.7 | 15.6
37 | UAUUAGUGAGGAUAUGAGUCGUAGAACAAUAGUACUACGUCUCAGAAGGUACAUGAGGAUCACCCAUGUUUCUC | 20 | 23.8 |  | 
38 | CUCAUGAGAGGAUAUACAUGAGGAUCACCCAUGUGGUUAUCUCCUCGGGCUCCAUUACGUAGAAGGCUCAUUUG | 33.9 | 90.6 |  | 
39 | UCUCGACAUGAGGAUCACCCAUGUCAGGAUAUUGUAUUGGAGGUUUUUUACCUUAUGGCAAGAAGGGAUGUGUG | 20.6 | 21.6 |  | 
40 | GCUGCGCGAGGAUAUGCGGUUCGCGCGGUGGCCCGUGGCGGACAUGAGGAUCACCCAUGUAGAAGGCGUGCGGG | 11.1 | 12.1 |  | 
41 | UUAGUCAUGUUAGGAUAUCCGAUGCGAAGCGUUGGAGAAGGAACAUGAGGAUCACCCAUGUUCUGCGUCUGAGUACAGAUGCUA | 29.6 | 123 |  | 
42 | CAUGUCCUCACAGGAUAUGCUGGACUUUGUCCAGCAGAAGGGUGUUAACAUGAGGAUCACCCAUGUGGACAUGAUAUAUUUAAG |  |  | 757 | 66.2
43 | CCGUAAUAUGGAGGAUAUGGAGCCUUAUUGGCUCCAGAAGGUCAUAAAACAUGAGGAUCACCCAUGUCGGCGGUCAAUAGACCG |  |  | 55.7 | 20.5
44 | AGUUGCAAACACAACAUGAGGAUCACCCAUGUACUCUCGUGUAAGGAUAUACAUUCGUAUGGAAAGUAGAAGGUACUAAUUAUG |  |  | 27.3 | 32.1
45 | UCAUUAUAAAUCCAUCAUAACUACAUGAGGAUCACCCAUGUGCAGGAUAUCGAUGGUUUAACUAUCGAGAAGGGCAAUUACAGA | 31.9 | 72.1 |  | 
46 | AGCGGCCGAGGAUAUACAAUCCUCCUGGCAGCCUGUCUGCCACAUGAGGAUCACCCAUGUAGAAGGCGGACCGC | 167 | 38.3 |  | 
47 | GGAUAGGAAAGAGGAUAUACGUGCUAGAGAUACUAGCAAAAUUUCCUCACAUGAGGAUCACCCAUGUAGAAGGCUGUCCUAUCG | 5.95 | 38.9 |  | 
48 | GUCUGGCUAGGAUAUACAUAGUCCACGAGUCGGUUGCCCUGACAUGAGGAUCACCCAUGUAGAAGGAGCGAGAA | 19.4 | 18.6 |  | 
49 | CAGUACUGAGGAUAUACAUGAGGAUCACCCAUGUGUUCCAGCUAGGAAACUAGCGAAAGUAGAAGGCAGUACUG | 23.3 | 551 |  | 
50 | GCACGGUAUGUAGGAUAUGCAUAGCAUUGCUAUGCAGAAGGACAUGAGGAUCACCCAUGUAUGUAUUCCAUAUAUUUCCCGUGC | 5.55 | 5.87 |  | 
51 | GGGCAACAUGAGGAUCACCCAUGUCAGGAUAUCGGGCCCGGGCCGAAAGGCCCGGGCCCGAGAAGGGACAGCCC | 21.3 | 21.6 |  | 
52 | UUGAAUUGAAACAUGAGGAUCACCCAUGUGUCAUAAUUGACAUAGGAUAUGUUUAUACUUUUAAAAUAGAAGGAUGACGAUACU |  |  | 13.8 | 11.8
53 | UGUUGUAUUACAGGAUAUCUAUUAGAUUUAUUUAGAGAAGGGUAUUCACAUGAGGAUCACCCAUGUAUAUACGAGGAAGUUGUG |  |  | 57 | 58.6
54 | GGUGCCAUGUAGAAGGCAGAUCUGAUUCAGAUCUGAGGAUAUACAUGAGGAUCACCCAUGUAAAGGCACCUCACGAGAGUGCAA | 10.5 | 34.6 |  | 
55 | AGUAACUCAGAUCUUUUGAACAUGAGGAUCACCCAUGUAUUGAGAAGGAGCUGGAAGAGAGACAGCUAGGAUAUCAGAGUUGCG | 5.96 | 7.19 |  | 
